Experimental data: PubChem BioAssay
Activity calls are given as the source filed them.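 How the source made its calls, unless noted: active means fluorescence slope higher than the sample average by over 3 SD (cut at about -0.22 in these data, passing the limit was not always enough); inactive means the rest.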

What was measured:
[1] = inhibitors of TNFa-induced NFkB p65 translocation, primary screen, imaging, HUVEC, MLSMR starter and 10KST1 sets (AID 438;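 active means inhibition above 20% together with a positive visual image hit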;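 further: compound added about 3h40 before a 20 min TNFalpha stimulation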;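 on inhibition: signal is the nuclear over cytoplasmic p65 intensity ratio per well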); conditions: HUVEC TNFa-induced p65 nuclear translocation; cell count: measured here: nuclei count (cytotoxicity indicator), at 2.08 µM; inhibition: at 2 µM, stronger effect = higher value, 0% TNFa-plus-vehicle, 100% no-TNFa wells
[2] = inhibitors of E-selectin induction by TNFa, primary screen, imaging, HUVEC, immunofluorescence, MLSMR starter and 10KST1 sets (AID 487;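 active means visually confirmed hit in the image check and inhibition above 20%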;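 on inhibition: signal is fraction of cell area covered by stained E-selectin grains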;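 on nuclei count: 100% = median nuclei count of all wells on the same plate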); conditions: HUVEC TNFalpha-induced E-selectin immunofluorescence imaging, at 2 µM; inhibition: stronger effect = higher value; nuclei count: measured here: cell number, toxicity
[3] = DUSP6 inhibitors restoring Erk phosphorylation by chemical complementation, primary imaging in DUSP6-transfected HeLa (AID 609;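 active means compounds giving at least 50% inhibition in the cell-based MKP-3 phosphatase rescue imaging test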;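 on inhibition: phospho-Erk level distribution per well compared with pooled transfected vehicle control wells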); conditions: HeLa MKP-3 transfected, phospho-Erk imaging KS statistic, at 10 µM, cells stimulated with TPA for 15 min
[4] = target: Dual specificity protein phosphatase 6 (Homo sapiens) (UniProt Q16828); test: as above; conditions: HeLa MKP-3 transfected, phospho-Erk imaging KS statistic; at 10 µM; stronger effect = higher value; cells stimulated with TPA for 15 min
Chain of Dual specificity protein phosphatase 6 (Homo sapiens) (Q16828 whole entry, looked up): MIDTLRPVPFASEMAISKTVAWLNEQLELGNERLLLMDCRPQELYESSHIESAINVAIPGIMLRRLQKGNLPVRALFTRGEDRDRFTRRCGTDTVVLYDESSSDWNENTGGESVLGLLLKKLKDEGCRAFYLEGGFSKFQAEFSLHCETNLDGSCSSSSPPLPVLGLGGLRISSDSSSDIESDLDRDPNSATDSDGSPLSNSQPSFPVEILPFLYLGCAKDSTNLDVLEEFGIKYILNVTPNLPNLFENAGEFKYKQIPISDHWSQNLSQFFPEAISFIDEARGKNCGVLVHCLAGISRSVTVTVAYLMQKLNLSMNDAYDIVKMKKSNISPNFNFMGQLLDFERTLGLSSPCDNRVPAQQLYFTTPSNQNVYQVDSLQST

[5] = target: Voltage-gated potassium channel subunit beta-2 (Rattus norvegicus) (UniProt P62483); test: KvBeta enzyme negative modulators, primary screen, biochemical, NADPH fluorescence (AID 622); conditions: recombinant KvBeta, 4-cyanobenzaldehyde reduction, at 10 µM, stronger effect = higher value;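 further: slope of raw intensity against log time taken from 70 to 1610 s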
Chain of Voltage-gated potassium channel subunit beta-2 (Rattus norvegicus) (P62483 whole entry, looked up): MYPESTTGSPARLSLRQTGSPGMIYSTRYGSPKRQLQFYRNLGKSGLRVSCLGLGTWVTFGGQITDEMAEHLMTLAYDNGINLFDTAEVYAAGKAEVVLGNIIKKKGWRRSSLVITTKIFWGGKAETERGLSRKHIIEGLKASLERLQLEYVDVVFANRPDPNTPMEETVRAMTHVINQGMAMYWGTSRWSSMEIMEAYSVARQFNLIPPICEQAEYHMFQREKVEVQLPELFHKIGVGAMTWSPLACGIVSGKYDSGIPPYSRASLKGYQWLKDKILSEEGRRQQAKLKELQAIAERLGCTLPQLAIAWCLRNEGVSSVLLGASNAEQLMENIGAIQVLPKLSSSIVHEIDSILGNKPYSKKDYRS

[6] = target: Voltage-gated potassium channel subunit beta-2 (Rattus norvegicus) (UniProt P62483); test: KvBeta positive modulators, primary screen, biochemical, NADPH fluorescence (AID 623;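 active means NADPH fluorescence slope more negative than the mean of all samples by about 3 SD, 99.7% confidence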;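 further: fluorescence intensity change per second fitted from 20 to 320 s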); conditions: Recombinant KvBeta, NADPH fluorescence decrease slope, 10 min; at 10 µM; stronger effect = lower value
[7] = target: Alpha-2C adrenergic receptor (Homo sapiens) (UniProt P18825); test: modulators of alpha2C/GIRK thallium flux, primary screen, cell-based, HEK293 alpha2C/GIRK1/2 (AID 624;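 active means fluorescence slope after compound addition differing from the mean of all screened samples at 99.7% confidence, in either direction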;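 further: slope of fluorescence ratio to pre-addition baseline per second over 15 to 24 s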); conditions: thallium flux BTC fluorescence, at 10 µM, actives lie on both sides
Chain of Alpha-2C adrenergic receptor (Homo sapiens) (P18825 whole entry, looked up): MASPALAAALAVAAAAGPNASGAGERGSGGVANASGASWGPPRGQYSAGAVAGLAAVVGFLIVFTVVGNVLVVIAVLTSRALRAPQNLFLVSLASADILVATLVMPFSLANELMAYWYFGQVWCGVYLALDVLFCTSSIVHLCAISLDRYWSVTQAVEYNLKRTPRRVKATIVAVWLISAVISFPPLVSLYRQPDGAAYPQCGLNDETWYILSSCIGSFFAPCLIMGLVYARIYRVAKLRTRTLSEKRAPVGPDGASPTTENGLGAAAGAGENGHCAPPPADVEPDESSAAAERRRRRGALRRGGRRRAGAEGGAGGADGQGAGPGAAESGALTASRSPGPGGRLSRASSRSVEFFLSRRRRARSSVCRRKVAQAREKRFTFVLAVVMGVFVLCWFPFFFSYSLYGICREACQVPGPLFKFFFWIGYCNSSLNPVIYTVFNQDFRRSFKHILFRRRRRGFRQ

[8] = inhibitors of larval lipid processing in zebrafish, primary screen, whole organism, PED6 fluorescence, gall bladder and intestine (AID 686;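 active means a full or partial loss of lipid-probe fluorescence in the fish gall bladder, intestine or both, judged by eye; inactive means no fluorescence loss, or compound toxic to the fish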;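 further: larvae 5 to 7 days old with five fish per well; signal comes from phospholipase A2 cleavage of quenched PED6 carried via bile; overnight exposure to compound and PED6 before scoring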); conditions: Zebrafish larvae PED6 lipid processing, fluorescence scoring; screened at 20 µM (by protocol)
Method in brief: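 Doses: 20 µM single dose. Test system: live zebrafish larvae aged 5-7 days, whole organism. Quantity: five larvae per well. Measured by: By-eye fluorescence microscopy. Reagent: ingested quenched lipid PED6 at 100 nM. Read-out: visual per-well fluorescence inhibition score. Times: overnight exposure of larvae to compound plus PED6.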

[9] = inhibitors of Chlamydomonas gravitaxis, primary screen, whole organism, Chlamydomonas reinhardtii, WT vs cilia-less mutant, absorbance, 96-well (AID 463189;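 active means inhibition at or above 50% relative to wild type and mutant plate controls; inactive means inhibition below 50%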;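 further: 0% = wild type cc124 cells in DMSO and 100% = ciliumless bld1 mutant cells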); conditions: OD600 absorbance, 2 days, at 10 µM, stronger effect = higher value
[10] = measured here: cell density z-score
[11] = measured here: nuclear c-Myc green intensity z-score
[12] = measured here: nuclear pErk red intensity z-score, stronger effect = higher value

| Compound | cell count [1] | inhibition [1] | inhibition [2] | nuclei count [2] | z-score [3, 10] | z-score [3, 11] | z-score [3, 12] | inhibition [4] | fluorescence slope [5] | NADPH fluorescence slope [6] | slope [7] | outcome [8] | inhibition [9] |
| --- | --- | --- | --- | --- | --- | --- | --- | --- | --- | --- | --- | --- | --- |
| CC(=O)c1c(C)c2c(n1CCN(C)C)CCCC2 | 518 | -10% (inactive) | 17.6% (inactive) | 93.6% | -0.53 | 2.44 | 1.25 | -11.5% (inactive) | -0.521 (inactive) | -1.7e-05 (inactive) | 0.0146 (active) | inactive | -13.1% (inactive) |
| Cc1occc(=O)c1OC(=O)Nc1ccccc1 | 477 | -8.6% (inactive) | -106% (inactive) | 154% | -0.12 | 2.47 | -1.69 | 14% (inactive) | -0.524 (inactive) | -2.3e-05 (inactive) | 0.00424 (inactive) | inactive | -3.66% (inactive) |
| Cc1nnc(C)n1/N=C/c1cc(Br)cc(Br)c1O | 354 | 3.7% (inactive) | -46.9% (inactive) | 156% | 0.57 | 0.148 | -0.137 | 1.6e-07% (inactive) | -0.368 (inactive) | -0.000109 (inactive) | 0.00748 (inactive) | inactive | 4.5% (inactive) |
| Cc1cc(C(F)(F)F)c(C#N)c(SCC(=O)NC2CC2)n1 | 541 | -11.5% (inactive) | 2.6% (inactive) | 99.8% | 1.52 | -0.242 | -0.534 | 15.5% (inactive) | -0.514 (inactive) | -3.6e-05 (inactive) | 0.0063 (inactive) | inactive | 7.84% (inactive) |
| COc1ccccc1-c1nnc2sc(COc3ccccc3)nn12 | 670 | -8.1% (inactive) | -201% (inactive) | 161% | 0.204 | -1.19 | 2.54 | -16.8% (inactive) | -0.444 (inactive) | -0.000151 (inactive) | 0.00451 (inactive) | inactive | 5.33% (inactive) |
| CNC(=O)c1cc2c(ccc3ccccc32)oc1=N | 498 | -4% (inactive) | -64.4% (inactive) | 134% | 0.106 | 1.1 | -0.558 | -0.159% (inactive) | -0.075 (active) | -2.6e-05 (inactive) | 0.00187 (inactive) | inactive | 0.922% (inactive) |
| O=C1c2ccccc2C(=O)C1c1ccc2ccccc2n1 | 336 | -17.4% (inactive) | -56% (inactive) | 109% | -0.111 | -0.223 | 0.575 | -7.28% (inactive) | -0.43 (inactive) | -2.4e-05 (inactive) | 0.00379 (inactive) | inactive | -14.2% (inactive) |
| Cc1nn(C)cc1CNC(=O)c1ccc(Br)o1 | 507 | -14.6% (inactive) | -66.6% (inactive) | 111% | 0.29 | 0.777 | -0.409 | 10.1% (inactive) | -0.444 (inactive) | -3.5e-08 (inactive) | 0.00689 (inactive) | inactive | 0.36% (inactive) |
| Cn1c(=O)c2c(nc(NCc3ccc4c(c3)OCO4)n2Cc2ccc(F)cc2)n(C)c1=O | 600 | 3.1% (inactive) | -39.4% (inactive) | 152% | -0.468 | -0.0841 | -0.555 | -2.91% (inactive) | -0.511 (inactive) | -8.9e-05 (inactive) | 0.00456 (inactive) | inactive | 2.97% (inactive) |
| COc1ccc(/C(O)=C2/C(=O)C(=O)N(CCCN(C)C)C2c2ccccc2)cc1OC (stereo unspecified) | 346 | -14.7% (inactive) | -317% (inactive) | 131% | -0.204 | -0.251 | 0.0495 | 9.39% (inactive) | -0.386 (inactive) | -3.5e-05 (inactive) | 0.00558 (inactive) | inactive | -0.889% (inactive) |
| C=CCn1c(=S)[nH]c2nc3c(cc2c1=O)CCCC3 | 546 | -1% (inactive) | -44.7% (inactive) | 112% | -0.436 | 2.14 | 0.929 | -7.28% (inactive) | -0.428 (inactive) | 4.7e-06 (inactive) | 0.0129 (inactive) | inactive | -0.142% (inactive) |
| CC1(C)Cc2c(sc3c2C(=O)N(c2ccccc2)C2=NCCCN23)CO1 | 624 | -12.4% (inactive) | -154% (inactive) | 120% | 1.04 | -0.486 | -1.32 | 18.9% (inactive) | -0.593 (inactive) | -2e-05 (inactive) | 0.00454 (inactive) | inactive | 41.4% (inactive) |
